Results: ChEMBL document CHEMBL3286230, “Tetra- and pentacyclic triterpene acids from the ancient anti-inflammatory remedy frankincense as inhibitors of microsomal prostaglandin E(2) synthase-1” (J Nat Prod, 2014)

What was measured:
[1] = target: T1, Prostaglandin E synthase (Homo sapiens) (UniProt O14684); assay: Inhibition of microsomal PGES1 isolated from IL-1beta-stimulated human A549 cells assessed as residual activity at 10 uM preincubated for 15 mins followed by substrate addition measured after 1 min by RP-HPLC analysis relative to control; format: cell-free
T1 sequence (whole entry): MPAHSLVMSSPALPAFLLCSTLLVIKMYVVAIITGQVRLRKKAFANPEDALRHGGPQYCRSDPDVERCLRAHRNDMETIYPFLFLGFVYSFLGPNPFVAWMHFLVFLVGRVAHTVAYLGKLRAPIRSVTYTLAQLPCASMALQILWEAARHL
In short: (§1)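 Enzyme source: microsomes from A549 cells, cultured 16 h at 37 °C and 5% CO2, then given fresh medium and induced with IL-1β (1 ng/mL) for 72 h. Microsomes were prepared by sonication and centrifugation at 174000g. Membranes in 0.1 M potassium phosphate pH 7.4 with 2.5 mM GSH were preincubated with compound or DMSO vehicle for 15 min at 4 °C. PGH2 (20 μM final) was added and the reaction ran 1 min at 4 °C. It was stopped with FeCl2/citric acid containing 11β-PGE2 as internal standard. PGE2 was measured by SPE and RP-HPLC; n = 3–4, mean + SEM.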

[2] = target: T2, Prostaglandin E synthase (Homo sapiens, UniProt O14684); assay: Inhibition of microsomal PGES1 isolated from IL-1beta-stimulated human A549 cells preincubated for 15 mins followed by substrate addition measured after 1 min by RP-HPLC analysis; format: cell-free; in short: as §1
T2 sequence (O14684 whole entry): T1 sequence (whole entry)

[3] = target: T3, Prostaglandin G/H synthase 1 (Ovis aries, UniProt P05979); assay: Inhibition of ovine COX-1 using arachidonic acid as substrate assessed as PGE2 formation after 2 mins by LC-MS/MS analysis
T3 sequence (P05979 whole entry): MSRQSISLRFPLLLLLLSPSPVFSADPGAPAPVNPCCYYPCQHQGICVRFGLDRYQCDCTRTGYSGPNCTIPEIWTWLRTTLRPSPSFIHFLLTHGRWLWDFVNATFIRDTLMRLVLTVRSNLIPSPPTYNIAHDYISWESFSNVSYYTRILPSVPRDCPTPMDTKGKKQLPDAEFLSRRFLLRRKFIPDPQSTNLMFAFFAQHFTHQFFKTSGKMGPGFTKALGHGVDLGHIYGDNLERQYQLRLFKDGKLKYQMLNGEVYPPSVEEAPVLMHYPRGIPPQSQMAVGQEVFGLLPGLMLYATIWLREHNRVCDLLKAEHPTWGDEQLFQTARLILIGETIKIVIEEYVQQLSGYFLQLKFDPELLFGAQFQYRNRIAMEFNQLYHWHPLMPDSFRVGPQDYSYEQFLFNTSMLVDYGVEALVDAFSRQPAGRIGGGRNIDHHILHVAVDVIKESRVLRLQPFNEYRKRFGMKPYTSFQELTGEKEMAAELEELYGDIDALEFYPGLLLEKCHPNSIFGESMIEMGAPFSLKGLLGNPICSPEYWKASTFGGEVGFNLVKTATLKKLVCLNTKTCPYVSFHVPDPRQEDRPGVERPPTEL

[4] = target: T4, Prostaglandin G/H synthase 2 (Homo sapiens, UniProt P35354); assay: Inhibition of human COX-2 using arachidonic acid as substrate assessed as PGE2 formation after 2 mins by LC-MS/MS analysis
T4 sequence (P35354 whole entry): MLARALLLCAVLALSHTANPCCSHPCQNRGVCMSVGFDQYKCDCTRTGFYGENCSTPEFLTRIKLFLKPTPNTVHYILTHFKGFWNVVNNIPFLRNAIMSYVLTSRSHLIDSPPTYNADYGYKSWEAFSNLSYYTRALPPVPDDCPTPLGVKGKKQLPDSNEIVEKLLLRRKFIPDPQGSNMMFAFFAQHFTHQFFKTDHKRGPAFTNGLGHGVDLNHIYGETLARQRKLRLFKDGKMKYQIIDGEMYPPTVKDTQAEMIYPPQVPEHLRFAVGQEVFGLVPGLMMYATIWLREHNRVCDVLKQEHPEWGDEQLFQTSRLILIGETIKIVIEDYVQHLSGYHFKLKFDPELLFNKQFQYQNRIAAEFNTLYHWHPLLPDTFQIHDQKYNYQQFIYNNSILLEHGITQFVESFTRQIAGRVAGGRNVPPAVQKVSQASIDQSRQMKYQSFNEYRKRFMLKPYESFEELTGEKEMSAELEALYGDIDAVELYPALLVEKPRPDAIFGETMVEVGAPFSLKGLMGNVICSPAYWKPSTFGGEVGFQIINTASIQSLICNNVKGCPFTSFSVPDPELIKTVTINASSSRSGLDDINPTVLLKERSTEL

[5] = target: T5, Prostaglandin G/H synthase 1 (Ovis aries) (UniProt P05979); assay: Inhibition of ovine COX-1 using arachidonic acid as substrate assessed as residual activity at 10 uM preincubated for 5 mins followed by substrate addition measured after 5 mins by HPLC analysis relative to control
T5 sequence (whole entry): T3 sequence (P05979 whole entry)

[6] = target: T3, Prostaglandin G/H synthase 1; assay: Inhibition of ovine COX-1 using arachidonic acid as substrate preincubated for 5 mins followed by substrate addition measured after 5 mins by HPLC analysis
[7] = target: T4, Prostaglandin G/H synthase 2; assay: Inhibition of human recombinant COX-2 using arachidonic acid as substrate preincubated for 5 mins followed by substrate addition measured after 5 mins by HPLC analysis
[8] = Cytotoxicity against human IMR32 cells after 48 hrs by MTT assay; format: functional, cell-based; settings: IMR-32, 48 h
[9] = Cytotoxicity against human NB39 cells after 48 hrs by MTT assay; format: functional, cell-based; settings: NB39, 48 h
[10] = tested on: SK-N-SH; assay: Cytotoxicity against human SK-N-SH cells after 48 hrs by MTT assay; format: functional, cell-based

## CC(C)[C@@H]1CC[C@]2(C)[C@H](CC=C3[C@@H]4[C@@H](C)[C@H](C)CC[C@]4(C)CC[C@]32C)[C@@]1(C)CCC(=O)O
[1]
  Activity: 92.4%
[2]
  IC50: > 10 µM

## C=C(C)[C@@H]1CC[C@]2(C)[C@H](CC=C3[C@@H]4[C@@H](C)[C@H](C)CC[C@]4(C)CC[C@]32C)[C@@]1(C)CCC(=O)O
[1]
  Activity: 83.9%
[2]
  IC50: > 10 µM
[3]
  IC50: > 10 µM
[4]
  IC50: > 10 µM

## CC(C)=CCC[C@H](C(=O)O)[C@H]1CC[C@]2(C)C3=C(CC[C@@]12C)[C@@]1(C)CCC(=O)C(C)(C)[C@H]1CC3 [BETA-ELEMONIC ACID]
[1]
  Activity: 16.7%
[2]
  IC50: 0.9 µM
[5]
  Activity: 81.1%
[6]
  IC50: > 10 µM
[7]
  IC50: > 10 µM

## CC(C)=CCC[C@H](C(=O)O)[C@@H]1CC[C@]2(C)C3=C(CC[C@@]12C)[C@@]1(C)CC[C@H](O)C(C)(C)[C@@H]1CC3
[1]
  Activity: 29.2%
[2]
  IC50: 1.2 µM
[5]
  Activity: 82.3%
[6]
  IC50: > 10 µM
[7]
  IC50: > 10 µM

## C=C(C)[C@@H]1CC[C@]2(C)CC[C@]3(C)[C@H](CC[C@@H]4[C@@]5(C)CC[C@H](O)[C@](C)(C(=O)O)[C@@H]5CC[C@]43C)[C@@H]12
[1]
  Activity: 43.1%
[2]
  IC50: 8.5 µM
[8]
  IC50: 4.1 µM
[9]
  IC50: 4.1 µM
[10]
  IC50: 4.1 µM

## C=C(C)[C@@H]1CC[C@]2(C)CC[C@]3(C)[C@H](CC[C@@H]4[C@@]5(C)CC[C@H](OC(C)=O)[C@](C)(C(=O)O)[C@@H]5CC[C@]43C)[C@@H]12
[1]
  Activity: 51.4%
[2]
  IC50: 10 µM
[8]
  IC50: 4.1 µM
[9]
  IC50: 4.1 µM
[10]
  IC50: 4.1 µM

## CC(=O)O[C@@H]1CC[C@]2(C)C3=C(CC[C@H]2C1(C)C)[C@@]1(C)CC[C@@H]([C@H](CCC=C(C)C)C(=O)O)[C@]1(C)CC3
[1]
  Activity: 36.8%
[2]
  IC50: 0.4 µM
[5]
  Activity: 63.2%
[6]
  IC50: > 10 µM
[7]
  IC50: > 10 µM

## C=C(C)[C@@H]1CC[C@]2(CO)CC[C@]3(C)[C@H](CC[C@@H]4[C@@]5(C)CC[C@H](OC(C)=O)[C@](C)(C(=O)O)[C@@H]5CC[C@]43C)[C@@H]12
[1]
  Activity: 31.1%
[2]
  IC50: 0.9 µM
[5]
  Activity: 90.7%
[6]
  IC50: > 10 µM
[7]
  IC50: > 10 µM

## CC(C)=CCC[C@H](C(=O)O)[C@@H]1CC[C@]2(C)C3=C(CC[C@@]12C)[C@@]1(C)CC[C@@H](O)C(C)(C)[C@@H]1CC3
[1]
  Activity: 3.5%
[2]
  IC50: 1.1 µM
[5]
  Activity: 81.9%
[6]
  IC50: > 10 µM

## CC(C)=CCC[C@H](C(=O)O)[C@@H]1CC[C@]2(C)C3=CC[C@H]4C(C)(C)[C@H](O)CC[C@]4(C)[C@H]3CC[C@@]12C
[1]
  Activity: 29.6%
[2]
  IC50: 3 µM
[5]
  Activity: 69.6%
[6]
  IC50: > 10 µM
[7]
  IC50: > 10 µM

## CC(C)[C@@H]1CC[C@]2(C)[C@H](CC=C3[C@@H]4CC(C)(C)CC[C@]4(C)CC[C@]32C)[C@@]1(C)CCC(=O)O
[1]
  Activity: 74.1%
[2]
  IC50: > 10 µM

## CC(C)[C@@H]1CC[C@]2(C)[C@H](C(=O)C=C3[C@@H]4[C@@H](C)[C@H](C)CC[C@]4(C)CC[C@]32C)[C@@]1(C)CCC(=O)O
[1]
  Activity: 21.6%
[2]
  IC50: 1 µM
[5]
  Activity: 64.8%
[6]
  IC50: > 10 µM
[7]
  IC50: > 10 µM

## CC(=O)O[C@@H]1CC[C@]2(C)[C@H]3CC[C@@]4(C)[C@H]([C@H](CCC=C(C)C)C(=O)O)CC[C@]4(C)C3=CC[C@H]2C1(C)C
[1]
  Activity: 20.6%
[2]
  IC50: 0.4 µM
[6]
  IC50: > 10 µM
